# Laboratory results reported in the array DNA melting data of Ke et al. (doi:10.1101/2024.01.08.574731).
# Assays:
# [1] = folding enthalpy; higher = less favourable; fluorescence melt of hairpins on a sequencing array, two-state fit; conditions: sodium 0.088 M
# How it was run: (§1)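 Melting temperature and folding enthalpy were derived from bootstrapped two-state fits. The fitted temperatures were raised by 9.35 °C to agree with UV melts, and four replicates were combined by inverse variance. The underlying data were Cy3 fluorescence images of library hairpins, with annealed Cy3 and quencher oligos, on a sequenced MiSeq flow cell in 50 mM Na-HEPES pH 8.0, 25 mM NaCl, taken in 2.5 °C steps up to 60 °C, normalised to pre-quench Cy3 and to control constructs.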
# [2] = melting temperature; fluorescence melt of hairpins on a sequencing array, two-state fit, raised by 9.35 °C to match UV melts; conditions: sodium 0.088 M
# How it was run: as §1
Sequence,folding enthalpy [1],Tm [2]
GGTCTCGAAAGAGAACC ((((((....))).))),-19 kcal/mol,50 °C
GGCGAAGGAAACTTTGCC (((.(((....))).))),-35.8 kcal/mol,53.2 °C
GTAGATCCGAAAGGATAC (((..(((....)))))),-11.1 kcal/mol,30.4 °C
GCGCAACGAAAGTTACGC (((.(((....))).))),-44.9 kcal/mol,57.5 °C
GGAAGTGGAAACACTCCC ((.((((....)))).)),-23 kcal/mol,42.7 °C
GATGTTACGAAAGTAATC (((..(((....)))))),-13.5 kcal/mol,26.9 °C
GTCCCGCGAAAGCGCGAC (((.(((....))).))),-21.4 kcal/mol,49.5 °C
GATCTGTCGCCAGATC ((((((....)))))),-37.6 kcal/mol,50.1 °C
GATCCACCGGTGGATC ((((((....)))))),-50 kcal/mol,60.3 °C
GTGCTACGAAAGTACAC (((.(((....)))))),-25.5 kcal/mol,45.3 °C
GAGGTTCCGAAAGGACTC (((..(((....)))))),-14.9 kcal/mol,31.6 °C
GATCCAGATATGGATC ((((((....)))))),-41.7 kcal/mol,57.1 °C
GATCCCTGCCGGGATC ((((((....)))))),-42.8 kcal/mol,60 °C
GGTGACGGAAACACCACC ((((..(....)..)))),-20 kcal/mol,34.5 °C
GCCGCACCGAAAGGTGGC (((..(((....)))))),-8.56 kcal/mol,53.5 °C
GATCCACGTGTGGATC ((((((....)))))),-44.5 kcal/mol,65.9 °C
GCTAGGCGAAAGCTTAGC ((((.((....)).)))),-31.1 kcal/mol,61 °C
GATCAAACCATTGATC ((((((....)))))),-31.2 kcal/mol,42.1 °C
GCGGCTTCGAAAGAACGC (((..(((....)))))),-21.4 kcal/mol,44.6 °C
GCGAAGCGAAAGCTCGC (((.(((....)))))),-24.3 kcal/mol,67.1 °C
GCAAGCCCGAAAGGGTGC (((..(((....)))))),-14.4 kcal/mol,47.2 °C
GATCGGTTAGCCGATC ((((((....)))))),-46.4 kcal/mol,58.6 °C
GATCAAAATATTGATC ((((((....)))))),-26.6 kcal/mol,38.6 °C

Sequence,folding enthalpy [1],Tm [2]
GATCATCCCGATGATC ((((((....)))))),-51.9 kcal/mol,52.1 °C
GCCAGCGGAAACACCGGC (((.(.(....).).))),-10.2 kcal/mol,27.6 °C
GATCATAGAGATGATC ((((((....)))))),-30.1 kcal/mol,44.5 °C
GTGGTGGCGAAAGCCCAC (((..(((....)))))),-14.8 kcal/mol,53.5 °C
GGCTACGGAAACGTGGTC (.(.(((....))).).),-27.8 kcal/mol,42 °C
GTTGCCGAAAGGCCAAAC ((((((....)))..))),-10.3 kcal/mol,26.9 °C
GTGTTGGGAAACTAGCAC (((.(.(....).).))),-15.6 kcal/mol,31.8 °C
CGAGAGCGGAAACGCTCG (((..(((....)))))),-18.5 kcal/mol,58.4 °C
GCCATGCCGAAAGGCGGC (((..(((....)))))),-18.6 kcal/mol,59.2 °C
GGACGCGAAAGCGAATCC ((((((....)))..))),-13.5 kcal/mol,36.5 °C
GATCCTCGCTAGGATC ((((((....)))))),-35.6 kcal/mol,51.2 °C
GCTTTCGGAAACGAAAAC (.(((((....))))).),-22.4 kcal/mol,36.4 °C
GAAGGCGAAAGCCCCTTC ((((((....)))..))),-9.89 kcal/mol,35.1 °C
GTAACCGAAAGGTTGTAC ((((((....)))..))),-10.4 kcal/mol,33.4 °C
GATCACGTCCGTGATC ((((((....)))))),-41.6 kcal/mol,61.1 °C
GCGGCAAGCCGC ((((....)))),-28.3 kcal/mol,68.1 °C
GTCAGGTCGAAAGACGAC (((..(((....)))))),-16.8 kcal/mol,43.1 °C
GCTCGTGGAAACACGGGC ((.((((....)))).)),-37.1 kcal/mol,62.2 °C
GAAACGCCGAAAGGCTTC (((..(((....)))))),-7.92 kcal/mol,23.1 °C
GAATCCGAAAGGACCTTC ((((((....)))..))),-12.7 kcal/mol,30.3 °C
GGGTGCGAAAGCAGACCC ((((((....)))..))),-20.4 kcal/mol,54.7 °C
GACGAAGGAAACTTCATC ((.((((....)))).)),-14.7 kcal/mol,26.9 °C
GATCCTTTATAGGATC ((((((....)))))),-40.2 kcal/mol,53.4 °C

Sequence,folding enthalpy [1],Tm [2]
GGGGATGAAAATCCCC ((((((....)))))),-33.7 kcal/mol,66.2 °C
GGGCTAGGAAACTGGCTC (.((.((....)).)).),-20.4 kcal/mol,40.9 °C
GATCCGGAAGCGGATC ((((((....)))))),-33.2 kcal/mol,59.8 °C
GTCCACACGAAAGTGGAC (((..(((....)))))),-29.9 kcal/mol,56.3 °C
GAGAGAGCGAAAGCTCTC (((..(((....)))))),-9.57 kcal/mol,56.7 °C
GCGTCCTAACGC ((((....)))),-26.4 kcal/mol,54.8 °C
GTTGGGGGAAACCCTAGC (.(.(((....))).).),-9.75 kcal/mol,24.6 °C
GAGTAACGAAAGTTTCTC (((.(((....))).))),-30.1 kcal/mol,40.3 °C
GACAAAGAAATTTGTC ((((((....)))))),-27.6 kcal/mol,43.4 °C
GCGTCTGGAAACAGATGC ((.((((....)))).)),-55.5 kcal/mol,54.6 °C
GCTCCCGCGAAAGCGAGC (((..(((....)))))),-10.7 kcal/mol,37.5 °C
GCCGTGCGAAAGCATTGC ((..(((....)))..)),-12.6 kcal/mol,43.2 °C
GAGCGCGAAAGCGTACTC ((((((....)))..))),-12.1 kcal/mol,44.4 °C
GACCTACGAAAGTAGTC (((.(((....)))))),-17.3 kcal/mol,42.1 °C
GATCACACAGTGATC ((((((...)))))),-38.1 kcal/mol,58.8 °C
GATAGCGAAAGCTGATC ((((((....))).))),-13.2 kcal/mol,38.9 °C
GAGCCACGAAAGTGCTC (((.(((....)))))),-19.9 kcal/mol,54.2 °C
GTTTACGAAAGTAGAAC ((((((....))).))),-11.3 kcal/mol,27.2 °C
GGGCGGCGAAAGCCTCCC (((.(((....))).))),-21.9 kcal/mol,61.2 °C
GGCATTGGAAACGATGCC (((((.(....).))))),-42.5 kcal/mol,55.6 °C
GGTGCCGAAAGGCAGACC ((((((....)))..))),-12.1 kcal/mol,52.2 °C
GATCAGGACGCTGATC ((((((....)))))),-41.7 kcal/mol,54.2 °C
GAACACGAAAGTGTTTC ((((((....))).))),-12.4 kcal/mol,52.9 °C
